The values below come from ChEMBL document CHEMBL1156791, “Antimicrobial activity of small beta-peptidomimetics based on the pharmacophore model of short cationic antimicrobial peptides” (J Med Chem, 2010).

In brackets after ≈: the same amount, converted by molar mass.

One series concerns Escherichia coli. The series is described as follows: Antimicrobial activity against Escherichia coli ATCC 25922. The format is functional.
Series [1] is described as follows: Stability in presence of alpha-chymotrypsin after 48 hrs. Format: ADME. Summed up: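 Digestion with α-chymotrypsin (2 μg/mL final) of 100 μg/mL compound in 100 mM Tris-HCl with 10 mM CaCl2. Aliquots taken at 0, 15, 30, 60, 120, 240 min, 24 and 48 h. Quenched with 10% acetic acid plus atenolol external standard, then quantified by LC-MS/MS in positive MRM mode, in duplicate. Remaining compound expressed relative to enzyme-free control.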

Series [2] is described as follows: Stability in aqueous solution at pH7.4 after 48 hrs. Format: physicochemical. Conditions: buffer, pH 7.4, 48 h.
Series [3] can be described thus: Hemolytic activity in human RBC assessed as hemolysis at 1000 ug/ml after 1 hr. The format is ADME, cell-based. Conditions: erythrocyte.

In the series with Escherichia coli, `N=C(N)NCCC[C@H](NC(=O)C(CN)(CCC1CCCCC1)CCC1CCCCC1)C(N)=O` displayed an MBC of 289 µM (≈ 134 µg/mL) and an MIC of 144 µM (≈ 66.9 µg/mL). The Stability entry in series [1] was “Stable”. Further, in series [2], the Stability result is given as “Stable”. Also, the Activity result in series [3] is on record as “Non-toxic”.

The term MBC denotes the lowest tested concentration that kills the bacteria rather than only halting them. A lower MBC goes with more potent killing. As usually defined, the MIC is the least concentration at which growth counts as inhibited. The low end stands for greater potency, the high end for weaker potency.
